Results published in ChEMBL document CHEMBL2086318, “Synthesis and in vitro antimycobacterial activity of 2-methoxybenzanilides and their thioxo analogues” (Eur J Med Chem, 2012).
Values after ≈ are worked out from the molar mass of the structure shown.

Legend:
Assay type in all cases: functional
[1] = test system: Mycobacterium kansasii; assay: Antimycobacterial activity against Mycobacterium kansasii My 6509/96 clinical isolate after 21 days by micromethod; details: My 6509/96, 504 h
[2] = test system: Mycobacterium kansasii; assay: Antimycobacterial activity against Mycobacterium kansasii My 6509/96 clinical isolate after 14 days by micromethod; details: My 6509/96, 336 h
[3] = test system: Mycobacterium avium; assay: Antimycobacterial activity against Mycobacterium avium My 330/88 after 21 days by micromethod; details: My 330/88, 504 h
[4] = test system: Mycobacterium kansasii; assay: Antimycobacterial activity against Mycobacterium kansasii My 235/80 after 21 days by micromethod; details: My 235/80, 504 h
[5] = test system: Mycobacterium kansasii; assay: Antimycobacterial activity against Mycobacterium kansasii My 235/80 after 14 days by micromethod; details: My 235/80, 336 h
[6] = test system: Mycobacterium kansasii; assay: Antimycobacterial activity against Mycobacterium kansasii My 235/80 after 7 days by micromethod; details: My 235/80, 168 h
[7] = test system: Mycobacterium avium; assay: Antimycobacterial activity against Mycobacterium avium My 330/88 after 14 days by micromethod; details: My 330/88, 336 h
[8] = test system: Mycobacterium kansasii; assay: Antimycobacterial activity against Mycobacterium kansasii My 6509/96 clinical isolate after 7 days by micromethod; details: My 6509/96, 168 h
[9] = test system: Mycobacterium tuberculosis; assay: Antimycobacterial activity against Mycobacterium tuberculosis My 331/88 after 21 days by micromethod; details: My 331/88, 504 h
Method in brief: (§1)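 MIC by micromethod at 37 °C, read after 14 and 21 days. Inocula were M. tuberculosis My 331/88 at 10^-3 dilution and M. avium My 330/88 at 10^-5 dilution. Compounds added in DMSO across 1000, 500, 250, 125, 62.5, 32, 16, 8, 4, 2, 1 and 0.5; isoniazid standard in sterile water. MIC taken as the lowest concentration inhibiting growth.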

[10] = test system: Mycobacterium tuberculosis; assay: Antimycobacterial activity against Mycobacterium tuberculosis My 331/88 after 14 days by micromethod; details: My 331/88, 336 h; method in brief: as §1

| SMILES | MIC [1] [µM] | MIC [2] [µM] | MIC [3] [µM] | MIC [4] [µM] | MIC [5] [µM] | MIC [6] [µM] | MIC [7] [µM] | MIC [8] [µM] | MIC [9] [µM] | MIC [10] [µM] |
| --- | --- | --- | --- | --- | --- | --- | --- | --- | --- | --- |
| COc1cc(Cl)ccc1C(=S)Nc1ccc(C(F)(F)F)cc1 | 32 (≈ 11.1 µg/mL) | 32 (≈ 11.1 µg/mL) | 32 (≈ 11.1 µg/mL) | 62.5 (≈ 21.6 µg/mL) | 32 (≈ 11.1 µg/mL) | 16 (≈ 5.53 µg/mL) | 32 (≈ 11.1 µg/mL) | 8 (≈ 2.77 µg/mL) | 16 (≈ 5.53 µg/mL) | 8 (≈ 2.77 µg/mL) |
| COc1cc(Cl)ccc1C(=O)Nc1cccc([N+](=O)[O-])c1 | 125 (≈ 38.3 µg/mL) | 125 (≈ 38.3 µg/mL) | 125 (≈ 38.3 µg/mL) | 250 (≈ 76.7 µg/mL) | 250 (≈ 76.7 µg/mL) | 125 (≈ 38.3 µg/mL) | 125 (≈ 38.3 µg/mL) | 125 (≈ 38.3 µg/mL) | 125 (≈ 38.3 µg/mL) | 125 (≈ 38.3 µg/mL) |
| COc1cc(Cl)ccc1C(=O)Nc1ccc(Cl)cc1 | 62.5 (≈ 18.5 µg/mL) | 16 (≈ 4.74 µg/mL) | 32 (≈ 9.48 µg/mL) | 62.5 (≈ 18.5 µg/mL) | 16 (≈ 4.74 µg/mL) | 8 (≈ 2.37 µg/mL) | 8 (≈ 2.37 µg/mL) | 8 (≈ 2.37 µg/mL) | 125 (≈ 37 µg/mL) | 125 (≈ 37 µg/mL) |
| O=C(Nc1ccc(C(F)(F)F)cc1)c1ccc(Cl)cc1O | – | – | 8 (≈ 2.53 µg/mL) | 4 (≈ 1.26 µg/mL) | 4 (≈ 1.26 µg/mL) | – | 8 (≈ 2.53 µg/mL) | – | 4 (≈ 1.26 µg/mL) | 4 (≈ 1.26 µg/mL) |
| O=C(Nc1cccc([N+](=O)[O-])c1)c1ccc(Cl)cc1O | – | – | 16 (≈ 4.68 µg/mL) | 16 (≈ 4.68 µg/mL) | 16 (≈ 4.68 µg/mL) | – | 16 (≈ 4.68 µg/mL) | – | 8 (≈ 2.34 µg/mL) | 8 (≈ 2.34 µg/mL) |
| O=C(Nc1cccc([N+](=O)[O-])c1)c1cc(Cl)ccc1O | – | – | 16 (≈ 4.68 µg/mL) | 8 (≈ 2.34 µg/mL) | 8 (≈ 2.34 µg/mL) | – | 16 (≈ 4.68 µg/mL) | – | 8 (≈ 2.34 µg/mL) | 8 (≈ 2.34 µg/mL) |
| COc1ccc(Cl)cc1C(=S)Nc1ccc(Cl)cc1 | 32 (≈ 9.99 µg/mL) | 16 (≈ 5 µg/mL) | 32 (≈ 9.99 µg/mL) | 62.5 (≈ 19.5 µg/mL) | 32 (≈ 9.99 µg/mL) | 8 (≈ 2.5 µg/mL) | 32 (≈ 9.99 µg/mL) | 16 (≈ 5 µg/mL) | 16 (≈ 5 µg/mL) | 16 (≈ 5 µg/mL) |
| O=C(Nc1ccc(C(F)(F)F)cc1)c1cc(Cl)ccc1O | – | – | 8 (≈ 2.53 µg/mL) | 1 (≈ 0.316 µg/mL) | 1 (≈ 0.316 µg/mL) | – | 8 (≈ 2.53 µg/mL) | – | 2 (≈ 0.631 µg/mL) | 2 (≈ 0.631 µg/mL) |
| COc1cc(Cl)ccc1C(=O)Nc1cccc(Br)c1 | 125 (≈ 42.6 µg/mL) | 125 (≈ 42.6 µg/mL) | 125 (≈ 42.6 µg/mL) | 125 (≈ 42.6 µg/mL) | 125 (≈ 42.6 µg/mL) | 125 (≈ 42.6 µg/mL) | 125 (≈ 42.6 µg/mL) | 125 (≈ 42.6 µg/mL) | 250 (≈ 85.2 µg/mL) | 250 (≈ 85.2 µg/mL) |
| O=C(Nc1cccc(Cl)c1)c1ccc(Cl)cc1O | – | – | 16 (≈ 4.51 µg/mL) | 8 (≈ 2.26 µg/mL) | 4 (≈ 1.13 µg/mL) | – | 16 (≈ 4.51 µg/mL) | – | 4 (≈ 1.13 µg/mL) | 4 (≈ 1.13 µg/mL) |
| COc1cc(Cl)ccc1C(=O)Nc1ccc(C(F)(F)F)cc1 | 125 (≈ 41.2 µg/mL) | 125 (≈ 41.2 µg/mL) | 125 (≈ 41.2 µg/mL) | 125 (≈ 41.2 µg/mL) | 125 (≈ 41.2 µg/mL) | 125 (≈ 41.2 µg/mL) | 62.5 (≈ 20.6 µg/mL) | 32 (≈ 10.6 µg/mL) | 125 (≈ 41.2 µg/mL) | 125 (≈ 41.2 µg/mL) |
| COc1ccc(Cl)cc1C(=O)Nc1cccc(Br)c1 | 62.5 (≈ 21.3 µg/mL) | 62.5 (≈ 21.3 µg/mL) | 62.5 (≈ 21.3 µg/mL) | 62.5 (≈ 21.3 µg/mL) | 62.5 (≈ 21.3 µg/mL) | 62.5 (≈ 21.3 µg/mL) | 62.5 (≈ 21.3 µg/mL) | 62.5 (≈ 21.3 µg/mL) | 125 (≈ 42.6 µg/mL) | 125 (≈ 42.6 µg/mL) |
| COc1cc(Cl)ccc1C(=S)Nc1cccc(Br)c1 | 125 (≈ 44.6 µg/mL) | 125 (≈ 44.6 µg/mL) | 125 (≈ 44.6 µg/mL) | 125 (≈ 44.6 µg/mL) | 125 (≈ 44.6 µg/mL) | 125 (≈ 44.6 µg/mL) | 125 (≈ 44.6 µg/mL) | 125 (≈ 44.6 µg/mL) | 32 (≈ 11.4 µg/mL) | 32 (≈ 11.4 µg/mL) |
| COc1ccc(Cl)cc1C(=S)Nc1ccc(C(F)(F)F)cc1 | 16 (≈ 5.53 µg/mL) | 16 (≈ 5.53 µg/mL) | 16 (≈ 5.53 µg/mL) | 32 (≈ 11.1 µg/mL) | 16 (≈ 5.53 µg/mL) | 8 (≈ 2.77 µg/mL) | 16 (≈ 5.53 µg/mL) | 8 (≈ 2.77 µg/mL) | 16 (≈ 5.53 µg/mL) | 16 (≈ 5.53 µg/mL) |
| O=C(Nc1cccc(Cl)c1)c1cc(Cl)ccc1O | – | – | 16 (≈ 4.51 µg/mL) | 8 (≈ 2.26 µg/mL) | 4 (≈ 1.13 µg/mL) | – | 8 (≈ 2.26 µg/mL) | – | 8 (≈ 2.26 µg/mL) | 4 (≈ 1.13 µg/mL) |
| COc1cc(Cl)ccc1C(=S)Nc1ccc([N+](=O)[O-])cc1 | 32 (≈ 10.3 µg/mL) | 16 (≈ 5.16 µg/mL) | 16 (≈ 5.16 µg/mL) | 32 (≈ 10.3 µg/mL) | 32 (≈ 10.3 µg/mL) | 16 (≈ 5.16 µg/mL) | 16 (≈ 5.16 µg/mL) | 16 (≈ 5.16 µg/mL) | 32 (≈ 10.3 µg/mL) | 8 (≈ 2.58 µg/mL) |
| O=C(Nc1ccc(Br)cc1)c1ccc(Cl)cc1O | – | – | 16 (≈ 5.23 µg/mL) | 4 (≈ 1.31 µg/mL) | 4 (≈ 1.31 µg/mL) | – | 16 (≈ 5.23 µg/mL) | – | 4 (≈ 1.31 µg/mL) | 4 (≈ 1.31 µg/mL) |
| O=C(Nc1ccc(Br)cc1)c1cc(Cl)ccc1O | – | – | 8 (≈ 2.61 µg/mL) | 4 (≈ 1.31 µg/mL) | 4 (≈ 1.31 µg/mL) | – | 8 (≈ 2.61 µg/mL) | – | 16 (≈ 5.23 µg/mL) | 8 (≈ 2.61 µg/mL) |
